Measurements published in PMC10155261 (European journal of medicinal chemistry, 2022).

Key:
[1] = system: CCI-induced mechanical allodynia in rats; assay: Chronic constriction injury; assay type: in vivo, Sprague-Dawley rats; settings: i.p., 17.8 mg/kg
[2] = system: >50 GPCRs (NIMH Psychoactive Drug Screening Program panel); assay: NIMH PDSP radioligand binding panel; settings: < 50% inhibition at 10 μM or pKi ≤ 6
LPA1–LPA4 receptors = assay: LPA1–LPA3 calcium mobilization; assay type: cell-based; settings: 10 μM in Ca2+ for LPA1–LPA3 and cAMP for LPA4
How it was run: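 Selectivity was tested with test compound at 10 μM. LPA1–LPA3 calcium mobilization was run externally in CHO cells over-expressing each receptor, under the provider's protocols. LPA4 was a TR-FRET cAMP assay in LPA4-overexpressing CHO cells, following the LPA5 cAMP method but against 250 nM hexadecyl LPA 16:0 (EC80).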

Plasma protein binding = assay type: in vitro ADME; settings: rat
How it was run: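 Equilibrium dialysis: test compound or controls at 1 μM in rat plasma, in triplicate, against buffer across a 12–14K MWCO cellulose membrane. Incubation ran 6 h at 37 °C with light agitation to equilibrium. Plasma and buffer were extracted with cold acetonitrile/methanol (1:1) and quantified by LC-MS/MS against standard curves. Acebutolol (low-bound) and warfarin (high-bound) served as controls.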

[3] = system: fentanyl-induced mechanical hypersensitivity in rats; assay: Fentanyl; assay type: in vivo; settings: i.p.
[4] = Metabolic stability in rat liver microsomes; assay type: in vitro ADME; settings: pH 7.4
How it was run: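 Rat liver microsomes (0.5 mg/mL protein) were used in 100 mM potassium phosphate, pH 7.4, at 37 °C, with NADPH at 1 mM final. Samples were taken at 0, 5, 15, 30 and 45 min and quenched 1:1 in cold acetonitrile containing labetalol and glyburide. Parent was measured by LC-MS/MS, and half-life and in vitro clearance were calculated. Two independent experiments in duplicate.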

dopamine D3 = dopamine D3 (Homo sapiens, UniProt P35462); assay: NIMH PDSP radioligand binding, D3
dopamine D3, sequence (P35462 whole entry): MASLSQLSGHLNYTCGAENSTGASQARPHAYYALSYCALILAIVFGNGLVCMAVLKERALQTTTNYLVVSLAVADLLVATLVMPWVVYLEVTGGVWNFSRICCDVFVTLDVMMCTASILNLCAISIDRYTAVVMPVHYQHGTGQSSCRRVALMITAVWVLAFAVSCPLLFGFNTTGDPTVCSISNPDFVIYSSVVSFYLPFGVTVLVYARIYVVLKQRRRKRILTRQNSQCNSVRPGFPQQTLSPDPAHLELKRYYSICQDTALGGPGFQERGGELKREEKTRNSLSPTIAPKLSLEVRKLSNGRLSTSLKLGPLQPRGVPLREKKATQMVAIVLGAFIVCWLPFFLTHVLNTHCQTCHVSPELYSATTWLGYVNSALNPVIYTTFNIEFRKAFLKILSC

[5] = system: CFA-induced nociceptive hypersensitivity in rats; assay: CFA-induced inflammatory pain model, von Frey mechanical nociception; assay type: in vivo, Sprague-Dawley rats; settings: i.p.
[6] = system: locomotor activity in rats; assay: Locomotor activity; assay type: in vivo; settings: 17.8 mg/kg i.p., 60 min pretreatment, P > 0.05
hLPA5 [7] = molecular target: T1, hLPA5 (Homo sapiens, UniProt Q9H1C0); assay: LPA5 calcium mobilization assay; assay type: cell-based; settings: calcium assay
T1 sequence (Q9H1C0 whole entry): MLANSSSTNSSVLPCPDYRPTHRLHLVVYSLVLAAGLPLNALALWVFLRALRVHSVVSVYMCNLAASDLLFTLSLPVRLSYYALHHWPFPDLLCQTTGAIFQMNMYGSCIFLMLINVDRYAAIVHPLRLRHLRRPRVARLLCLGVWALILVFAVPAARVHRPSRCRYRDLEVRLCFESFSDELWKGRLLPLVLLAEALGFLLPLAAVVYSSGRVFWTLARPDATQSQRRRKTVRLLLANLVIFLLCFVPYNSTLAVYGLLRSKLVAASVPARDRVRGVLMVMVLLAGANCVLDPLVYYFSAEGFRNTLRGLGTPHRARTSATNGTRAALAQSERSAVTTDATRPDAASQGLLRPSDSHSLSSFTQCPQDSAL
How it was run: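 RH7777-hLPA5 cells were plated on poly-D-lysine at 20,000 cells/well in 0.2% FBS medium for 18–20 h at 37 °C. They were loaded 45 min with Calcium 5 dye in HBSS, 20 mM HEPES and 2.5 mM probenecid, pH 7.4. Eight test-compound concentrations were pre-incubated for 15 min at 37 °C, then hexadecyl LPA 16:0 EC80 (30 nM) was added at 10 s. Fluorescence (485/525 nm) was read every 1 s for 90 s. IC50 came from a three-parameter logistic fit of RFU. Duplicate determinations; two or at least three independent experiments.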

P-glycoprotein (MDR1) = assay: Bidirectional MDCK-MDR1 permeability; assay type: in vitro ADME; settings: dog, MDCK-MDR1, pH 7.4
How it was run: (§1)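 MDCK-mdr1 cells (passage 5) were grown on polycarbonate Transwell supports for 3 days and rinsed with warm HBSS. They were pre-incubated 30 min at 37 °C in HBSS with 10 mM HEPES and 0.25% BSA, pH 7.4, then TEER was measured. Test compound at 10 μM went to the apical donor (A-to-B) or basolateral donor (B-to-A) side, at 37 °C with light agitation. Receiver was sampled at 30, 60 and 90 min and analysed by LC-MS/MS. Papp came from dQ/dt, area 1.12 cm2 and initial donor concentration. Atenolol and propranolol were references.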

[8] = Bidirectional MDCK-MDR1 permeability; assay type: in vitro ADME; settings: dog
How it was run: as §1

hLPA5 [9] = molecular target: T1, hLPA5; assay: LPA5 TR-FRET Lance Ultra cAMP assay; assay type: cell-based; settings: cAMP assay

fraction unbound at 6 h, 1 μM (Plasma protein binding): 0.01 | CLint scaled at 0.75 h [4]: 74.7 mL/min/kg | Ki (dopamine D3): 380 nM | fold more potent than the 4-fluoro analog 65 (hLPA5 [7]): 2 fold | efflux ratio at 90 min, 10 μM (P-glycoprotein (MDR1)): < 2.5 | Papp A→B at 90 min, 10 μM ([8]; MDCK-MDR1, pH 7.4): 30.4 ×10⁻⁶ cm/s | Papp B→A at 90 min, 10 μM ([8]; MDCK-MDR1, pH 7.4, Papp (B-to-A), MDCK-MDR1 Transwell, 10 μM): 38.7 ×10⁻⁶ cm/s | fold less potent than 2 (hLPA5 [9]): 1.7 fold
Structure (SMILES): C#CC1CCN(C(=O)c2cn(-c3ccc4scc(C)c4c3)c(=O)c3cc(OC)c(OC)cc23)CC1 [Compound 66, 4-(4-Ethynylpiperidine-1-carbonyl)-6,7-dimethoxy-2-(3-methylbenzo[b]thiophen-5-yl)isoquinoli-n-1(2H)-one]
effect on CCI-induced mechanical allodynia [1]: completely reversed this hypersensitivity condition | affinity for panel receptors [2]: no significant affinity for most of the receptors | LPA1–LPA4 inhibition (LPA1–LPA4 receptors): <50% | dose achieving statistical significance in OIH model [3]: 5.6 mg/kg | effect on fentanyl-induced mechanical hypersensitivity (OIH) [3]: dose-dependently and significantly mitigated this mechanical hypersensitivity | effect on CFA-induced nociceptive hypersensitivity ([5]; 17.8 mg/kg): markedly alleviated nociceptive hypersensitivity | duration of effect in CFA model ([5]; 65 and 66 at 17.8 mg/kg, 2 at 32 mg/kg): ~ 5 h | effect on locomotor activity [6]: did not have any measurable effect on the locomotor activity
